Measured values published in ChEMBL document CHEMBL1149065, “Synthesis and structure-activity relationships of cytotoxic 7-hydroxy sterols” (J Nat Prod, 1994).

Legend:
[1] = test system: Saccharomyces cerevisiae; assay: Antifungal activity against Saccharomyces cerevisiae RS 322YK (rad 52Y) assessed as DNA damaging activity; format: functional, organism-based
Procedure, shortened: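 Growth inhibition of the rad 52 mutant strain RS322YK of *Saccharomyces cerevisiae*, measured as a zone of inhibition. Activity is reported as IC₁₂, the concentration giving a 12 mm diameter inhibition zone, in µg/ml. Sterols were also tested against the wild-type RAD⁺ strain.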

[2] = test system: Vero; assay: Cytotoxicity against african green monkey Vero cells; format: cell-based; conditions: Chlorocebus sabaeus

## C=C(CC[C@@H](C)[C@H]1CC[C@H]2[C@@H]3[C@@H](O)C=C4C[C@@H](O)CC[C@]4(C)[C@H]3CC[C@]12C)C(C)C
[1]
  IC12: > 8000 µg/mL
[2]
  IC50: 31 µM

## CC(C)[C@@]1(CC[C@@H](C)[C@H]2CC[C@H]3[C@@H]4[C@H](O)C=C5C[C@@H](O)CC[C@]5(C)[C@H]4CC[C@]23C)CO1
[1]
  IC12: 0.2 µg/mL
[2]
  IC50: > 100 µM

## CC(C)C(=O)CC[C@@H](C)[C@H]1CC[C@H]2[C@@H]3[C@@H](O)C=C4C[C@@H](O)CC[C@]4(C)[C@H]3CC[C@]12C
[1]
  IC12: > 500 µg/mL
[2]
  IC50: 21 µM

## CC(C)[C@@]1(CC[C@@H](C)[C@H]2CC[C@H]3[C@@H]4CC=C5C[C@@H](O)CC[C@]5(C)[C@H]4CC[C@]23C)CO1
[1]
  IC12: > 8000 µg/mL

## CC(C)C(=O)CC[C@@H](C)[C@H]1CC[C@H]2[C@@H]3CC=C4C[C@@H](O)CC[C@]4(C)[C@H]3CC[C@]12C
[1]
  IC12: > 8000 µg/mL

## CC(C)C(=O)CC[C@@H](C)[C@H]1CC[C@H]2[C@@H]3[C@H](O)C=C4C[C@@H](O)CC[C@]4(C)[C@H]3CC[C@]12C
[1]
  IC12: 14 µg/mL
[2]
  IC50: 9.9 µM

## C=C(CC[C@@H](C)[C@H]1CC[C@H]2[C@@H]3CC=C4C[C@@H](O)CC[C@]4(C)[C@H]3CC[C@]12C)C(C)C
[1]
  IC12: > 8000 µg/mL

## C=C(CC[C@@H](C)[C@H]1CC[C@H]2[C@@H]3[C@H](O)C=C4C[C@@H](O)CC[C@]4(C)[C@H]3CC[C@]12C)C(C)C
[1]
  IC12: 7 µg/mL
[2]
  IC50: 58 µM

## CC(C)[C@@]1(CC[C@@H](C)[C@H]2CC[C@H]3[C@@H]4[C@@H](O)C=C5C[C@@H](O)CC[C@]5(C)[C@H]4CC[C@]23C)CO1
[1]
  IC12: > 8000 µg/mL
[2]
  IC50: 16 µM
